# From ChEMBL document CHEMBL4808167, “Design, Synthesis, and Evaluation of Small Molecule Gαq/11 Protein Inhibitors for the Treatment of Uveal Melanoma” (J Med Chem, 2021)
# Calls of active or inactive are those of the source. The rule behind the calls is not given here.
# Key:
# [1] = target: T1, GNAQ/GNA11 (Homo sapiens) (UniProt P50148+P29992); assay: Inhibition of Galphaq/11 in human MP41 cells assessed as induction of YAP phosphorylation at 15 to 30 uM after 48 hrs by Western blot analysis; type: cell-based; conditions: dose 15-30 µM
# Outline: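 92.1 and MP41 cells plated overnight, then exposed to compound 48 h. Lysed in ice-cold buffer and protein quantified by BCA. Resolved on 8−12% SDS−PAGE and transferred to PVDF. Probed for p-YAP Ser127, total YAP, p-ERK1/2 Thr202/Tyr204 and total ERK1/2, with GAPDH as loading control. ECL detection, triplicate.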
# [2] = test system: MP41; assay: Inhibition of cell migration in human MP41 cells at 15 uM incubated for 48 hrs by transwell migration assay; type: functional, cell-based
# Outline: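 Transwell migration: 92.1 and MP41 cells (RPMI-1640, 10% FBS) seeded 1 × 10⁴/well in upper chamber in serum-free medium, 20% FBS medium below; overnight at 37 °C, then compound for 48 h. Non-migrated cells swabbed off; lower cells crystal violet-stained 30 min, counted by light microscopy. Mean SD of three independent experiments.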
# [3] = target: T1, GNAQ/GNA11 (Homo sapiens); assay: Inhibition of Galphaq/11 in human MP41 cells xenografted mouse tumor tissue assessed as inhibition of ERK phosphorylation at 10 to 30 mg/kg, ip administered for 21 consecutive days by Western blot analysis; type: organism-based; conditions: dose 10-30 mg/kg, time 21.0 day
# Outline: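 MP41 xenograft tumours from mice given 10 or 30 mg/kg/day ip for 21 consecutive days were analysed by Western blot. Probed for p-YAP, YAP, p-ERK and ERK, with GAPDH as loading control. Representative of triplicate experiments.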
# [4] = Induction of apoptosis in human 921 cells assessed as necrotic cells at 15 uM after 48 hrs by Annexin-V-FITC/propidium iodide staining based flow cytometry (reference value: 0.26%); type: functional
# [5] = Toxicity in nude BALB/c mouse xenografted with human MP41 cells assessed as morphological changes in heart tissue at 10 to 30 mg/kg, ip administered once daily for 21 days and measured every 3 days by HE staining based assay; type: organism-based; conditions: in vivo, 504 h, dose 10-30 mg/kg, time 21 day
# Outline: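 Nude BALB/c mice bearing serially passaged MP41 tumour slices (tertiary recipients, n = 8/group, randomized) dosed ip daily for 21 days at 10 or 30 mg/kg/d or vehicle. Body weight monitored every 3 days. Tissues collected at sacrifice, fixed in 4% paraformaldehyde 24 h, paraffin-embedded, H&E stained, viewed at ×100.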
# [6] = Induction of apoptosis in human MP41 cells assessed as viable cells at 30 uM after 48 hrs by Annexin-V-FITC/propidium iodide staining based flow cytometry (reference value: 93.6%); type: functional; conditions: read-out: Activity
# [7] = test system: 921; assay: Inhibition of cell invasion in human 921 cells at 5 to 15 uM incubated for 48 hrs by transwell assay; type: functional, cell-based; conditions: dose 5-15 µM
# Outline: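 92.1 or MP41 cells (1 × 10⁴/well) seeded in serum-free medium in the upper transwell chamber, with 20% FBS medium below. Left overnight, then treated 48 h. Non-migrated cells swabbed off; cells on the lower side stained with crystal violet 30 min and counted by light microscopy (×40 for migration, ×100 for invasion). Mean ± SD, n = 3.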
# [8] = Antitumor activity against human MP41 cells xenografted in nude BALB/c mouse assessed as tumor growth inhibition at 30 mg/kg, ip administered for once daily for 21 days and measured every 3 days; type: functional; conditions: 504 h, time 21 day, read-out: TGI
# Outline: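 MP41 tumours were passaged subcutaneously mouse-to-mouse in nude BALB/c mice (6−8 weeks, 20−25 g). Tertiary recipients randomized, n = 8/group, given 10 or 30 (mg/kg)/d ip or vehicle for 21 days. Tumour size (V = A × B² × π/6, caliper) and body weight taken every 3 days; tumours excised and weighed on day 22. TGI computed versus the vehicle group.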
smiles,measurement,setting,value
CC[C@@H](C)[C@H](N)C(=O)N1CCn2cc(-c3ccccc3)nc2[C@@H]1CC1CCCCC1,inhibition,[1],Active
same,inhibition,[2],Active
same,inhibition,[3],Active
same,Activity,[4],0.36%
same,Activity,[5],Non-Toxic
same,viability at 30 µM,[6],75.7%
same,inhibition,[7],Active
same,inhibition in vivo at 30 mg/kg,[8],99%
